Assay results published in PMC8504818 (Clinical and Translational Science, 2021).
Entries after “also recorded” stand apart in the source; their conditions may differ. Like-named read-outs stand apart in the source and are kept apart here. Marks after values point to notes of the source that are not given here.

Columns and labels:
[1] = Study 2 safety and tolerability; assay type: in vivo, human
Outline: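 Double-blind, randomized, serial-panel multiple-dose design: 3 panels of 8 (6 active, 2 placebo) took capsules once weekly for 3 weeks, at least 10 days between panels. Assessments were vital signs, 12-lead ECGs, and hematology and blood chemistry at prespecified times. Adverse events were monitored from consent through 21 days after the last dose. Placebo data were pooled. Participants were adults 18–60 y, BMI ≤32 kg/m2, without HIV.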

Study 1 [2] = assay type: in vivo, human
Outline: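 Double-blind, randomized, alternating-panel single-dose design: 3 panels of 8 (6 active, 2 placebo) received an oral suspension or the vehicle as placebo. Assessments were vital signs, 12-lead ECGs, and hematology and blood chemistry at prespecified times. Adverse events were recorded from consent through 21 days after treatment ended. Placebo recipients were pooled. Participants were adults 18–60 y, BMI ≤32 kg/m2, men or women of nonchildbearing potential.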

Study 1 [3] = assay type: in vivo, human; remark: listed apart in the source
Outline: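 Fasted single oral-suspension doses, with 30 mg also given after a high-fat breakfast (55.6 g fat, 55 g carbohydrate, 31.1 g protein), 6 active and 2 placebo per panel. Plasma was sampled predose to ~96 h and analysed by protein precipitation and reversed-phase LC-MS/MS (LLOQ 1.00 ng/ml; range 1.00–1000.00 ng/ml). Log-transformed values went into a mixed model (treatment fixed, subject random), giving a fed/fasted geometric mean ratio with 90% CI.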

[4] = cited from earlier work
SIV [5] = settings: weekly oral islatravir; cited from earlier work
HIV‐1 = settings: cited from earlier work
SIV [6] = settings: once‐weekly oral islatravir; cited from earlier work
Study 2 = assay type: in vivo, human; settings: for Accumulation ratio: week 3 / week 1, plasma islatravir AUC0–168 h / Accumulation ratio: week 3 / week 1, plasma islatravir Cmax: LS mean difference (90% CI); for AUC(0-t): Plasma islatravir AUC0–168 h; for AUC(0-t) / Cmax: LS mean (95% CI); for Cmax: Plasma islatravir Cmax
Outline: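 Capsules of 10, 30 or 100 mg were given once weekly for 3 weeks, fasted (6 active, 2 placebo per panel). Plasma was sampled predose to ~168 h after dosing and measured by reversed-phase LC-MS/MS after protein precipitation (LLOQ 1.00 ng/ml). […] Week 3/week 1 ratios are back-transformed with 90% CI.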

Study 1 [7] = assay type: in vivo, human; settings: for Intracellular islatravir‐TP AUC0–168 h / Intracellular islatravir‐TP AUC0–∞ / Intracellular islatravir‐TP C168 h / Intracellular islatravir‐TP Cmax: PBMC, LS geometric mean (95% CI)
Outline: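 PBMCs from healthy adults were collected up to ~336 h after single oral doses, fasted or after a high-fat meal (30 mg). Cells were lysed in methanol-containing solvent, protein-precipitated, and triphosphate was measured by ion-exchange LC-MS/MS (LLOQ 0.50 ng/ml; range 0.50–200.00 ng/ml). Concentrations were carryover-corrected when predose exceeded 5% of Cmax. Results are LS geometric means (95% CI) from a log-scale mixed model; fed/fasted ratios have 90% CI.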

[8] = assay type: in vivo, human; settings: for Tmax: human, PBMCs, oral
Outline: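 Healthy adults took weekly oral capsules (10, 30, 100 mg) for 3 weeks. PBMCs were collected up to ~336 h after the last dose and triphosphate was quantified by ion-exchange LC-MS/MS (LLOQ 0.50 ng/ml). Tmax is observed. […] LS means are given with 95% CI.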

[9] = up to 100 mg once weekly for 3 weeks
[10] = human, plasma, oral, 100 mg, Study 2, 100 mg once weekly, Week 1
[11] = human, plasma, oral, 100 mg, Study 2, 100 mg once weekly, Week 3
[12] = Study 2, 10 mg once weekly, Week 1, LS mean (95% CI)
[13] = Study 2, 10 mg once weekly, Week 3, LS mean (95% CI)
[14] = Study 2, 30 mg once weekly, Week 1, LS mean (95% CI)
[15] = Study 2, 30 mg once weekly, Week 3, LS mean (95% CI)
[16] = Study 2, 100 mg once weekly, Week 1, LS mean (95% CI)
[17] = Study 2, 100 mg once weekly, Week 3, LS mean (95% CI)

Compound: C#C[C@]1(CO)O[C@@H](n2cnc3c(N)nc(F)nc32)C[C@@H]1O [islatravir, 4'‐Ethynyl‐2‐fluoro‐2'‐deoxyadenosine]
- changes in clinical laboratory values, vital signs, or ECG safety parameter values [1]: No clinically meaningful relationships
- intensity of adverse events [1]: mild to moderate
- total nonserious adverse events [1]: 12
- serious adverse events [1, 9]: no serious adverse events
- tolerability [1, 9]: generally well‐tolerated
- adverse events considered related to islatravir (Study 1 [2]): none
- changes in clinical laboratory values, vital signs, or ECG safety parameter values (Study 1 [2]): No clinically meaningful relationships
- intensity of adverse events (Study 1 [2]): mild to moderate
- total nonserious adverse events (Study 1 [2]): 30
- serious adverse events (Study 1 [2]; single doses up to 400 mg): no serious adverse events
- tolerability (Study 1 [2]; single oral doses up to 400 mg): generally well‐tolerated
- decrease in plasma islatravir Cmax with a high‐fat meal (Study 1 [3]; 30 mg fed vs fasted): 49%
- increase in plasma islatravir AUC0–∞ with a high‐fat meal (Study 1 [3]; 30 mg fed vs fasted): 10%
- food effect on pharmacokinetics (Study 1 [3]; 30 mg with a high‐fat meal): no meaningful food effect
- Tmax (Study 1 [3]; human, plasma, po, median time to maximum plasma concentration (Tmax), fasted state, single oral doses): 0.5 h
- time of peak plasma concentrations postdose ([4]; rhesus macaque, enteral administration): ~ 90 min
- protection from infection (SIV [5]): protected
- tolerability (HIV‐1; phase 1b single dose): generally well‐tolerated
- suppression of HIV‐1 RNA (HIV‐1; single oral doses as low as 0.5 mg, day 7): greater than 1.0 log
- duration of declines in SIV RNA (SIV [6]): at least 7 days
- Accumulation ratio: week 3 / week 1, plasma islatravir AUC0–168 h (Study 2; Study 2, 10 mg once weekly): 1.22 (1.08, 1.36) h*μmol/L
- Accumulation ratio: week 3 / week 1, plasma islatravir Cmax (Study 2; Study 2, 10 mg once weekly): 1.25 (0.82, 1.92) nmol/L
- Accumulation ratio: week 3 / week 1, plasma islatravir AUC0–168 h (Study 2; Study 2, 30 mg once weekly): 1.22 (1.09, 1.37) h*μmol/L
- Accumulation ratio: week 3 / week 1, plasma islatravir Cmax (Study 2; Study 2, 30 mg once weekly): 0.99 (0.64, 1.51) nmol/L
- Accumulation ratio: week 3 / week 1, plasma islatravir AUC0–168 h (Study 2; Study 2, 100 mg once weekly): 1.25 (1.11, 1.40) h*μmol/L
- Accumulation ratio: week 3 / week 1, plasma islatravir Cmax (Study 2; Study 2, 100 mg once weekly): 1.26 (0.82, 1.93) nmol/L
- accumulation of islatravir in plasma (Study 2; Study 2, once‐weekly dosing for 3 weeks): little to no accumulation; also recorded: minimal accumulation
- concentration at 48 h (Study 2; human, plasma, oral, 10 mg): < 1 ng/mL
- concentration at 96 h (Study 2; human, plasma, oral, 10 mg): < 1 ng/mL
- half-life (Study 2; human, plasma, oral, 10 mg): 16.5 h
- half-life (Study 2; human, plasma, oral, 30 mg): 74.2 h
- half-life (Study 2; human, plasma, oral, 100 mg): 87.1 h
- AUC(0-t) (Study 2; [10]): 9.62 µM·h
- AUC(0-t) (Study 2; [11]): 12 µM·h
- Cmax (Study 2; [10]): 1470 nM
- Cmax (Study 2; [11]): 1850 nM

Compound: C#C[C@]1(COP(=O)(O)OP(=O)(O)OP(=O)(O)O)O[C@@H](n2cnc3c(N)nc(F)nc32)C[C@@H]1O [islatravir‐TP, 4'‐Ethynyl‐2‐fluoro‐2'‐deoxyadenosine triphosphate]
- intracellular persistence of islatravir‐TP ([4]; preclinically): > 72 h
- effect of food on islatravir‐TP AUC, Cmax, and C168 (Study 1 [7]; 30 mg with a high‐fat meal): largely unchanged; also recorded: did not affect
- posterior probability that the true mean intracellular islatravir‐TP C168 h is greater than 0.53 pmol/10^6 cells (Study 1 [7]; doses of 15 mg and above): greater than 99%
- Intracellular islatravir‐TP AUC0–168 h (Study 1 [7]; single oral 5 mg fasted): 91.6 (73.5–114) h*pmol/10^6cells
- Intracellular islatravir‐TP AUC0–∞ (Study 1 [7]; single oral 5 mg fasted): 162 (120–217) h*pmol/10^6cells
- Intracellular islatravir‐TP C168 h (Study 1 [7]; single oral 5 mg fasted): 0.29 (0.19–0.45) pmol/10^6 cells
- Intracellular islatravir‐TP Cmax (Study 1 [7]; single oral 5 mg fasted): 1.06 (0.83–1.37) pmol/10^6cells
- Intracellular islatravir‐TP AUC0–168 h (Study 1 [7]; single oral 15 mg fasted): 341 (274–425) h*pmol/10^6cells
- Intracellular islatravir‐TP AUC0–∞ (Study 1 [7]; single oral 15 mg fasted): 670 (499–900) h*pmol/10^6cells
- Intracellular islatravir‐TP C168 h (Study 1 [7]; single oral 15 mg fasted): 1.24 (0.80–1.92) pmol/10^6 cells
- Intracellular islatravir‐TP Cmax (Study 1 [7]; single oral 15 mg fasted): 3.65 (2.85–4.69) pmol/10^6cells
- Intracellular islatravir‐TP AUC0–168 h (Study 1 [7]; single oral 30 mg fasted): 871 (700–1080) h*pmol/10^6cells
- Intracellular islatravir‐TP AUC0–∞ (Study 1 [7]; single oral 30 mg fasted): 1420 (1060–1900) h*pmol/10^6cells
- Intracellular islatravir‐TP C168 h (Study 1 [7]; single oral 30 mg fasted): 2.76 (1.78–4.29) pmol/10^6 cells
- Intracellular islatravir‐TP Cmax (Study 1 [7]; single oral 30 mg fasted): 8.21 (6.39–10.50) pmol/10^6cells
- Intracellular islatravir‐TP Cmax (Study 1 [7]; single oral 30 mg fed): 7.85 (6.11–10.1) pmol/10^6cells
- Intracellular islatravir‐TP AUC0–∞ (Study 1 [7]; single oral 30 mg fed, N = 4): 1370 (975–1920) ^g h*pmol/10^6cells
- Intracellular islatravir‐TP AUC0–168 h (Study 1 [7]; single oral 30 mg fed, N = 5): 660 (520–838) ^f h*pmol/10^6cells
- Intracellular islatravir‐TP C168 h (Study 1 [7]; single oral 30 mg fed, N = 5): 2.71 (1.67–4.40) ^f pmol/10^6 cells
- Intracellular islatravir‐TP AUC0–168 h (Study 1 [7]; single oral 100 mg fasted): 1260 (1010–1560) h*pmol/10^6cells
- Intracellular islatravir‐TP AUC0–∞ (Study 1 [7]; single oral 100 mg fasted): 2480 (1850–3330) h*pmol/10^6cells
- Intracellular islatravir‐TP C168 h (Study 1 [7]; single oral 100 mg fasted): 4.79 (3.09–7.43) pmol/10^6 cells
- Intracellular islatravir‐TP Cmax (Study 1 [7]; single oral 100 mg fasted): 13.8 (10.7–17.7) pmol/10^6cells
- Intracellular islatravir‐TP AUC0–168 h (Study 1 [7]; single oral 200 mg fasted): 3100 (2490–3860) h*pmol/10^6cells
- Intracellular islatravir‐TP AUC0–∞ (Study 1 [7]; single oral 200 mg fasted): 5180 (3850–6960) h*pmol/10^6cells
- Intracellular islatravir‐TP C168 h (Study 1 [7]; single oral 200 mg fasted): 7.73 (4.98–12.0) pmol/10^6 cells
- Intracellular islatravir‐TP Cmax (Study 1 [7]; single oral 200 mg fasted): 38.4 (29.9–49.3) pmol/10^6cells
- Intracellular islatravir‐TP AUC0–168 h (Study 1 [7]; single oral 400 mg fasted): 5300 (4260–6580) h*pmol/10^6cells
- Intracellular islatravir‐TP AUC0–∞ (Study 1 [7]; single oral 400 mg fasted): 9320 (6950–12500) h*pmol/10^6cells
- Intracellular islatravir‐TP C168 h (Study 1 [7]; single oral 400 mg fasted): 18.3 (11.8–28.4) pmol/10^6 cells
- Intracellular islatravir‐TP Cmax (Study 1 [7]; single oral 400 mg fasted): 63.6 (49.6–81.6) pmol/10^6cells
- Islatravir‐TP AUC0–168 h [8, 12]: 341 (256, 454) h*pmol/10^6 cells
- Islatravir‐TP Cmax [8, 12]: 3.79 (2.68, 5.34) pmol/10^6 cells
- Islatravir‐TP AUC0–168 h [8, 13]: 476 (357, 634) h*pmol/10^6 cells
- Islatravir‐TP Cmax [8, 13]: 6.38 (4.52, 9.00) pmol/10^6 cells
- Islatravir‐TP AUC0–168 h [8, 14]: 1160 (872, 1550) h*pmol/10^6 cells
- Islatravir‐TP Cmax [8, 14]: 13.2 (9.34, 18.6) pmol/10^6 cells
- Islatravir‐TP AUC0–168 h [8, 15]: 1570 (1180, 2100) h*pmol/10^6 cells
- Islatravir‐TP Cmax [8, 15]: 19.6 (13.9, 27.7) pmol/10^6 cells
- Islatravir‐TP AUC0–168 h [8, 16]: 3150 (2370, 4200) h*pmol/10^6 cells
- Islatravir‐TP C168 [8, 16]: 13.5 (10.4, 17.6) pmol/10^6 cells
- Islatravir‐TP Cmax [8, 16]: 31.3 (22.2, 44.2) pmol/10^6 cells
- Islatravir‐TP AUC0–168 h [8, 17]: 4740 (3560, 6320) h*pmol/10^6 cells
- Islatravir‐TP Cmax [8, 17]: 46.7 (33.1, 65.9) pmol/10^6 cells
- islatravir‐TP C168 h versus pharmacokinetic target ([8]; Study 2, after the first weekly dose at all dose levels, posterior probability calculation): > 0.53 pmol/10^6 cells
- accumulation of intracellular islatravir‐TP ([8]; Study 2, multiple weekly doses of 30 and 100 mg): modest degree of accumulation
- accumulation of intracellular islatravir‐TP ([8]; Study 2, multiple weekly doses of 30 and 100 mg, listed as islatravir‐triphosphate): modest degree
- accumulation of intracellular islatravir‐TP ([8]; Study 2, weekly administration): ~1.5 fold
- Tmax ([8]; 10 mg): 48 h
- Tmax ([8]; 30 mg): 9 h
- Tmax ([8]; 100 mg): 18 h
